The record followed here is ChEMBL document CHEMBL1133509, “Synthetic oleanane and ursane triterpenoids with modified rings A and C: a series of highly active inhibitors of nitric oxide production in mouse macrophages” (J Med Chem, 2000).

Each structure is given as a SMILES string. Where only a bound is given, the exact number is not on record here.

The species entered for the first experiment is Mus musculus. The experiment is described as follows: Inhibition of nitric oxide (NO) production induced by interferon-gamma (IFN-gamma) in mouse macrophages. The class given is functional. The gist of the method: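 Primary peritoneal macrophages from female CD-1 mice (5–10 weeks), harvested four days after i.p. injection of 4% thioglycollate broth. Seeded at 2 × 10^5 cells/well and incubated 48 h with 20 ng/mL recombinant mouse IFN-γ plus compound in DMSO (final ≤0.1%), with DMSO controls. Nitrite in supernatant measured by Griess reaction at 550 nm in triplicate against sodium nitrite standard curve. IC50 is the average of two experiments.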
`COC(=O)[C@]12CC[C@@H](C)[C@H](C)C1C1=CC(=O)[C@@H]3[C@@]4(C)C=CC(=O)C(C)(C)[C@@H]4CC[C@@]3(C)[C@]1(C)CC2` (stereo partly specified): the IC50 (usually the concentration needed to halve the response being measured) is 8900 nM.

On to `COC(=O)[C@]12CCC(C)(C)CC1C1C(=O)C=C3[C@@]4(C)C=CC(=O)C(C)(C)[C@@H]4CC[C@@]3(C)[C@]1(C)CC2` (stereo partly specified), for which 700 nM corresponded to half-maximal inhibition (IC50). Compared with the last molecule, the IC50 is about 13-fold lower.

With `C[C@@H]1CC[C@]2(C(=O)O)CC[C@]3(C)C(=CC(=O)[C@@H]4[C@@]5(C)C=C(C#N)C(=O)C(C)(C)[C@@H]5CC[C@]43C)C2[C@H]1C` (stereo partly specified), the IC50 amounted to 800 nM.

Regarding `COC(=O)[C@]12CC[C@@H](C)[C@H](C)C1C1=CC(=O)[C@@H]3[C@@]4(C)C=C(C#N)C(=O)C(C)(C)[C@@H]4CC[C@@]3(C)[C@]1(C)CC2` (stereo partly specified), the half-inhibitory concentration (IC50) is 100 nM.

In turn, `CC1(C)CC[C@]2(C=O)CC[C@]3(C)C(=CC(=O)[C@@H]4[C@@]5(C)C=CC(=O)C(C)(C)[C@@H]5CC[C@]43C)C2C1` (stereo partly specified) showed an IC50 of 3800 nM.

The molecule `COC(=O)[C@]12CCC(C)(C)CC1C1C(=O)C=C3[C@@]4(C)C=C(C(N)=O)C(=O)C(C)(C)[C@@H]4CC[C@@]3(C)[C@]1(C)CC2` (stereo partly specified) yielded an IC50 of 100 nM. This IC50 lies about 38-fold lower than the previous one.

Regarding `CC(=O)OC[C@]12CCC(C)(C)CC1C1=CC(=O)[C@@H]3[C@@]4(C)C=CC(=O)C(C)(C)[C@@H]4CC[C@@]3(C)[C@]1(C)CC2` (stereo partly specified), the concentration for half-maximal inhibition (IC50) was more than 40000 nM.

As to `COC(=O)[C@]12CCC(C)(C)CC1C1=CC(=O)[C@@H]3[C@@]4(C)C=CC(=O)C(C)(C)[C@@H]4CC[C@@]3(C)[C@]1(C)CC2` (stereo partly specified), 2800 nM corresponded to half-maximal inhibition (IC50).

Consider `COC(=O)[C@]12CCC(C)(C)CC1C1C(=O)C=C3[C@@]4(C)C=C(C=O)C(=O)C(C)(C)[C@@H]4CC[C@@]3(C)[C@]1(C)CC2` (stereo partly specified), for which the IC50 was 100 nM. This IC50 is about 28-fold lower than that of the molecule before.

In turn, `COC(=O)[C@]12CCC(C)(C)CC1C1C(=O)C[C@@H]3[C@@]4(C)C=CC(=O)C(C)(C)[C@@H]4CC[C@@]3(C)[C@]1(C)CC2` (stereo partly specified) had an IC50 of 14000 nM. This IC50 is about 140-fold higher than that of the molecule before.

On to `CC1(C)CC[C@]2(CO)CC[C@]3(C)C(=CC(=O)[C@@H]4[C@@]5(C)C=CC(=O)C(C)(C)[C@@H]5CC[C@]43C)C2C1` (stereo partly specified), for which the IC50 was determined as 3000 nM.

In turn, `CC1(C)CC[C@]2(C(=O)O)CC[C@]3(C)C(=CC(=O)[C@@H]4[C@@]5(C)C=CC(=O)C(C)(C)[C@@H]5CC[C@]43C)C2C1` (stereo partly specified) showed an IC50 of 1100 nM.

With `COC(=O)[C@]12CCC(C)(C)CC1C1=CC[C@@H]3[C@@]4(C)C=CC(=O)C(C)(C)[C@@H]4CC[C@@]3(C)[C@]1(C)CC2` (stereo partly specified), the IC50 is 31000 nM. Against the preceding molecule, the IC50 is about 28-fold higher.

Another experiment is filed under the species Mus musculus. The experiment is described as follows: Evaluated for the inhibitory activity of (Nitric Oxide)NO production induced by interferon-gamma (IFN-gamma) in mouse macrophages( toxic to cells above 1 uM and is not active below 1 uM); Toxic. The class given is functional, cell-based.
On to `C[C@@H]1CC[C@]2(C(=O)O)CC[C@]3(C)C(=CC[C@@H]4[C@@]5(C)CC[C@H](O)C(C)(C)[C@@H]5CC[C@]43C)C2[C@H]1C` (stereo partly specified), for which the IC50 result is “Toxic”.

On to `COC(=O)C1=C[C@]2(C)C3=CC(=O)C4C5CC(C)(C)CC[C@]5(C(=O)OC)CC[C@@]4(C)[C@]3(C)CC[C@H]2C(C)(C)C1=O` (stereo partly specified), for which the IC50 entry was “Toxic”.

For the next experiment, the species on record is Mus musculus. The experiment is described as follows: Evaluated for the inhibitory activity of (Nitric Oxide)NO production induced by interferon-gamma (IFN-gamma) in mouse macrophages(toxic to cells above 1 uM and is not active below 1 uM); Toxic. The class given is functional, cell-based.
`COC(=O)[C@]12CCC(C)(C)CC1C1=CC[C@@H]3[C@@]4(C)C=C(C=O)C(=O)C(C)(C)[C@@H]4CC[C@@]3(C)[C@]1(C)CC2` (stereo partly specified): the IC50 result is recorded as “Toxic”.
